Converted amounts (≈) assume the structure as drawn.
How the values were obtained:
[1] = test system: Pseudomonas aeruginosa; experiment: Antibacterial activity against Pseudomonas aeruginosa PAO1 assessed as growth inhibition after 18 to 20 hrs in presence of PMBN by broth microdilution assay; type: functional; details: time 18-20 hrs
Procedure, shortened: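 Broth microdilution per EUCAST guidelines in Müller-Hinton broth II (Ca2+/Mg2+ supplemented, pH 7.3). Colonies from overnight LB-agar plates were suspended to OD600 0.08–0.13, diluted 1:100, final inoculum 5 × 10^5 CFU/mL. PMBN at 2 μg/mL was added to the inoculum where indicated. Incubation 37 °C, 18–20 h. MIC was the lowest concentration with no visible growth. At least three independent experiments.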

[2] = test system: Pseudomonas aeruginosa; experiment: Antibacterial activity against Pseudomonas aeruginosa PAO1 assessed as growth inhibition after 18 to 20 hrs by broth microdilution assay; type: functional; details: time 18-20 hrs
Procedure, shortened: (§1)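 Overnight LB-agar colonies suspended to OD600 0.08–0.13, diluted 1:100; final inoculum 5 × 10^5 CFU/mL. 37 °C, 18–20 h, humid. MIC = lowest concentration without visible growth; range from at least three independent experiments.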

[3] = test system: Pseudomonas aeruginosa; experiment: Antibacterial activity against Pseudomonas aeruginosa PA14 assessed as growth inhibition after 18 to 20 hrs in presence of PMBN by broth microdilution assay; type: functional; details: time 18-20 hrs
Procedure, shortened: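 Cation-supplemented Mueller-Hinton broth II; final inoculum 5 × 10^5 CFU/mL. Incubated at 37 °C for 18–20 h. MIC read visually as the lowest concentration without growth; at least three independent experiments.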

[4] = test system: Escherichia coli; experiment: Antibacterial activity against Escherichia coli DSM 1116 assessed as growth inhibition after 18 to 20 hrs by broth microdilution assay; type: functional; details: time 18-20 hrs
Procedure, shortened: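 Broth microdilution per EUCAST guidelines in Müller-Hinton broth II (Ca2+/Mg2+ supplemented, pH 7.3). Test range 128 to 0.125 μg/mL, from DMSO stocks. Colonies from overnight LB-agar plates were suspended to OD600 0.08–0.13, diluted 1:100, final inoculum 5 × 10^5 CFU/mL. PMBN at 2 μg/mL was added to the inoculum where indicated. Incubation 37 °C, 18–20 h. MIC was the lowest concentration with no visible growth. At least three independent experiments.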

[5] = test system: Escherichia coli; experiment: Antibacterial activity against Escherichia coli K-12 MG1655 assessed as growth inhibition after 18 to 20 hrs by broth microdilution assay; type: functional; details: time 18-20 hrs; procedure, shortened: as §1
[6] = Inhibition of Pseudomonas aeruginosa ATCC 33347 LecA expressed in Escherichia coli BL21(DE3) cells incubated for 30 to 60 mins by (N-(fluorescein-5-yl)-N'-(beta-D-(m-aminophenyl)-galactopyranosyl)thiocarbamide) reporter based fluorescence polarization assay
Procedure, shortened: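 LecA at 40 μM with 20 nM fluorescein-galactoside reporter in TBS/Ca. Test compound serial dilutions in 30% DMSO co-solvent, triplicate. Incubation 30–60 min at room temperature, then fluorescence polarization read (ex 485, em 535 nm), blank-corrected for LecA alone. Four-parameter fit with plateaus fixed by the p-nitrophenyl β-D-galactoside control. At least three independent plates.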

[7] = test system: Pseudomonas aeruginosa; experiment: Potency index ratio of Me-alpha-D-Gal IC50 to test compound IC50 for Inhibition of Pseudomonas aeruginosa ATCC 33347 LecA expressed in Escherichia coli BL21(DE3) cells
[8] = test system: Pseudomonas aeruginosa; experiment: Potency index ratio of pNP-beta-D-Gal IC50 to test compound IC50 for Inhibition of Pseudomonas aeruginosa ATCC 33347 LecA expressed in Escherichia coli BL21(DE3) cells
[9] = test system: Pseudomonas aeruginosa; experiment: Antibacterial activity against Pseudomonas aeruginosa PA14 harboring LecB deletion mutant assessed as growth inhibition after 18 to 20 hrs by broth microdilution assay; type: functional; details: time 18-20 hrs; procedure, shortened: as §1
[10] = test system: Pseudomonas aeruginosa; experiment: Antibacterial activity against Pseudomonas aeruginosa PA14 harboring LecA deletion mutant assessed as growth inhibition after 18 to 20 hrs by broth microdilution assay; type: functional; details: time 18-20 hrs; procedure, shortened: as §1
[11] = test system: Pseudomonas aeruginosa; experiment: Antibacterial activity against Pseudomonas aeruginosa PA14 assessed as growth inhibition after 18 to 20 hrs by broth microdilution assay; type: functional; details: time 18-20 hrs; procedure, shortened: as §1
[12] = test system: Staphylococcus carnosus; experiment: Antibacterial activity against Staphylococcus carnosus DSM 20501 assessed as growth inhibition after 18 to 20 hrs by broth microdilution assay; type: functional; details: time 18-20 hrs; procedure, shortened: as §1
[13] = Cytotoxicity against human A549 cells assessed as growth inhibition at 100 uM after 48 hrs by MTT assay relative to control; type: cell-based; details: read-out: GI
Procedure, shortened: (§2)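 MTT assay: HEK293 or A549 cells seeded at 2 × 10^5 per well. Compounds (final DMSO 1%) were added 24 h after seeding. Living cell mass was read after 48 h.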

[14] = Cytotoxicity against HEK293 cells assessed as growth inhibition at 100 uM after 48 hrs by MTT assay relative to control; type: cell-based; details: human, read-out: GI; procedure, shortened: as §2
[15] = Clearance in human liver microsomes; type: ADME, Microsome
[16] = Protein binding in human plasma at 1 uM measured up to 6 hrs by LC-MS/MS analysis; type: ADME, cell-free
Procedure, shortened: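 Rapid equilibrium dialysis: human plasma diluted with PBS pH 7.4 on one side, PBS on the other, compound at 1 μM final. Shaken at 37 °C for 6 h. Sampled at 0, 5 and 6 h and quantified by LC-MS/MS. Binding calculated from the concentration difference between chambers. Warfarin as control.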

[17] = Half life in human plasma at 40 uM measured up to 150 mins by LC-MS/MS analysis; type: ADME, cell-free
[18] = Clearance in mouse liver microsomes; type: ADME, Microsome
[19] = Inhibition of Pseudomonas aeruginosa PA14 LecB expressed in Escherichia coli BL21(DE3) cells incubated for 4 to 8 hrs by (N-(fluorescein-5-yl)-N'-(alpha-L-fucopyranosyl ethylene)thiocarbamide) reporter based fluorescence polarization assay
[20] = Inhibition of Pseudomonas aeruginosa PAO1 LecB expressed in Escherichia coli BL21(DE3) cells incubated for 4 to 8 hrs by (N-(fluorescein-5-yl)-N'-(alpha-L-fucopyranosyl ethylene)thiocarbamide) reporter based fluorescence polarization assay

O=C(CCCCn1cc(CN2CCN(c3cc4c(cc3F)c(=O)c(C(=O)O)cn4C3CC3)CC2)nn1)Nc1ccc(S[C@@H]2O[C@H](CO)[C@H](O)[C@H](O)[C@H]2O)cc1
MIC [1]: 8 µg/mL
MIC [2]: 32 µg/mL (≈ 40.9 µM)
MIC [3]: 2 µg/mL
MIC [4]: 4 µg/mL (≈ 5.12 µM)
MIC [5]: 2 µg/mL (≈ 2.56 µM)
IC50 [6]: 28.3 µM

[N-]=[N+]=NCCC(=O)Nc1ccc(S[C@@H]2O[C@H](CO)[C@H](O)[C@H](O)[C@H]2O)cc1
Ratio IC50 [7]: < 3
Ratio IC50 [8]: < 2
IC50 [6]: 30.9 µM

[N-]=[N+]=NCCCCC(=O)Nc1ccc(S[C@@H]2O[C@H](CO)[C@H](O)[C@H](O)[C@H]2O)cc1
Ratio IC50 [7]: < 3
Ratio IC50 [8]: < 2
IC50 [6]: 29.9 µM

O=C(Cn1cc(CCN2CCN(c3cc4c(cc3F)c(=O)c(C(=O)O)cn4C3CC3)CC2)nn1)Nc1ccc(S[C@@H]2O[C@H](CO)[C@H](O)[C@H](O)[C@H]2O)cc1
MIC [1]: 32 µg/mL
MIC [2]: > 64 µg/mL
MIC [9]: ≥ 64 µg/mL
MIC [10]: ≥ 64 µg/mL
MIC [3]: 16 µg/mL
MIC [11]: ≥ 64 µg/mL
MIC [12]: 64 µg/mL (≈ 84.9 µM)
MIC [5]: 8 µg/mL (≈ 10.6 µM)
IC50 [6]: 21.6 µM

[N-]=[N+]=NCC(=O)Nc1ccc(S[C@@H]2O[C@H](CO)[C@H](O)[C@H](O)[C@H]2O)cc1
Ratio IC50 [7]: < 3
Ratio IC50 [8]: < 2
IC50 [6]: 31.7 µM

O=C(Cn1cc(CN2CCN(c3cc4c(cc3F)c(=O)c(C(=O)O)cn4C3CC3)CC2)nn1)Nc1ccc(S[C@@H]2O[C@H](CO)[C@H](O)[C@H](O)[C@H]2O)cc1
inhibition at 48 h, 100 µM [13]: 5%
inhibition at 48 h, 100 µM [14]: 8%
microsomal CLint [15]: 10 µL/min/mg
PPB [16]: 69%
half-life at […], 40 µM [17]: > 2.5 h
microsomal CLint [18]: 10 µL/min/mg
MIC [1]: 4 µg/mL
MIC [2]: 16 µg/mL (≈ 21.6 µM)
MIC [3]: 4 µg/mL
MIC [12]: 32 µg/mL (≈ 43.3 µM)
MIC [5]: 2 µg/mL (≈ 2.7 µM)
IC50 [6]: 30.4 µM

O=C(CCn1cc(CN2CCN(c3cc4c(cc3F)c(=O)c(C(=O)O)cn4C3CC3)CC2)nn1)Nc1ccc(S[C@@H]2O[C@H](CO)[C@H](O)[C@H](O)[C@H]2O)cc1
MIC [1]: 4 µg/mL
MIC [2]: 16 µg/mL (≈ 21.2 µM)
MIC [9]: 8 µg/mL (≈ 10.6 µM)
MIC [10]: 8 µg/mL (≈ 10.6 µM)
MIC [3]: 8 µg/mL
MIC [11]: 8 µg/mL (≈ 10.6 µM)
MIC [12]: 32 µg/mL (≈ 42.5 µM)
MIC [5]: 2 µg/mL (≈ 2.65 µM)
IC50 [6]: 32.2 µM

O=[N+]([O-])c1ccc(O[C@@H]2O[C@H](CO)[C@H](O)[C@H](O)[C@H]2O)cc1
IC50 [6]: 52.7 µM

O=C(CCn1cc(CCN2CCN(c3cc4c(cc3F)c(=O)c(C(=O)O)cn4C3CC3)CC2)nn1)Nc1ccc(S[C@@H]2O[C@H](CO)[C@H](O)[C@H](O)[C@H]2O)cc1
MIC [1]: 32 µg/mL
MIC [2]: > 64 µg/mL
MIC [9]: > 64 µg/mL
MIC [10]: > 64 µg/mL
MIC [3]: 32 µg/mL
MIC [11]: > 64 µg/mL
MIC [12]: > 64 µg/mL
MIC [5]: 16 µg/mL (≈ 20.8 µM)
IC50 [6]: 28 µM

O=C(CCCCn1cc(CCN2CCN(c3cc4c(cc3F)c(=O)c(C(=O)O)cn4C3CC3)CC2)nn1)Nc1ccc(S[C@@H]2O[C@H](CO)[C@H](O)[C@H](O)[C@H]2O)cc1
MIC [1]: 32 µg/mL
MIC [2]: > 64 µg/mL
MIC [9]: > 64 µg/mL
MIC [10]: > 64 µg/mL
MIC [3]: 32 µg/mL
MIC [11]: > 64 µg/mL
MIC [12]: ≥ 64 µg/mL
MIC [4]: 4 µg/mL (≈ 5.03 µM)
MIC [5]: 16 µg/mL (≈ 20.1 µM)
IC50 [6]: 26.2 µM

O=C(O)c1cn(C2CC2)c2cc(N3CCNCC3)c(F)cc2c1=O [CIPROFLOXACIN]
inhibition at 48 h, 100 µM [13]: 18%
inhibition at 48 h, 100 µM [14]: 48%
MIC [9]: 0.05 µg/mL (≈ 0.151 µM)
MIC [10]: 0.05 µg/mL (≈ 0.151 µM)
MIC [12]: < 0.125 µg/mL
MIC [4]: < 0.125 µg/mL
MIC [5]: < 0.125 µg/mL

[N-]=[N+]=NCCCC(=O)Nc1ccc(S[C@@H]2O[C@H](CO)[C@H](O)[C@H](O)[C@H]2O)cc1
Ratio IC50 [7]: < 3
Ratio IC50 [8]: < 2
IC50 [6]: 31.1 µM

C[C@@H]1O[C@H](CNS(=O)(=O)c2ccc(CCN=[N+]=[N-])s2)[C@@H](O)[C@H](O)[C@@H]1O
IC50 [19]: 1.87 µM
IC50 [20]: 3.91 µM

O=C(CCCn1cc(CCN2CCN(c3cc4c(cc3F)c(=O)c(C(=O)O)cn4C3CC3)CC2)nn1)Nc1ccc(S[C@@H]2O[C@H](CO)[C@H](O)[C@H](O)[C@H]2O)cc1
MIC [1]: 32 µg/mL
MIC [2]: > 64 µg/mL
MIC [9]: > 64 µg/mL
MIC [10]: > 64 µg/mL
MIC [3]: 32 µg/mL
MIC [11]: > 64 µg/mL
MIC [12]: 64 µg/mL (≈ 81.9 µM)
MIC [4]: 4 µg/mL (≈ 5.12 µM)
MIC [5]: 16 µg/mL (≈ 20.5 µM)
IC50 [6]: 29.3 µM

O=C(CCCn1cc(CN2CCN(c3cc4c(cc3F)c(=O)c(C(=O)O)cn4C3CC3)CC2)nn1)Nc1ccc(S[C@@H]2O[C@H](CO)[C@H](O)[C@H](O)[C@H]2O)cc1
MIC [1]: 4 µg/mL
MIC [2]: 16 µg/mL (≈ 20.8 µM)
MIC [9]: 8 µg/mL (≈ 10.4 µM)
MIC [10]: 8 µg/mL (≈ 10.4 µM)
MIC [3]: 4 µg/mL
MIC [11]: 8 µg/mL (≈ 10.4 µM)
MIC [4]: 2 µg/mL (≈ 2.6 µM)
MIC [5]: 1 µg/mL (≈ 1.3 µM)
IC50 [6]: 27.3 µM

CO[C@H]1O[C@H](CO)[C@H](O)[C@H](O)[C@H]1O
IC50 [6]: 71.7 µM

C[C@@H]1O[C@H](CNS(=O)(=O)c2ccc(CCn3cc(CCN4CCN(c5cc6c(cc5F)c(=O)c(C(=O)O)cn6C5CC5)CC4)nn3)s2)[C@@H](O)[C@H](O)[C@@H]1O
MIC [1]: ≥ 64 µg/mL
MIC [3]: 64 µg/mL
MIC [12]: ≥ 64 µg/mL
MIC [4]: 32 µg/mL (≈ 41.2 µM)
MIC [5]: 16 µg/mL (≈ 20.6 µM)
IC50 [19]: 1 µM
IC50 [20]: 2.53 µM

— ChEMBL document CHEMBL4673246, “Directing Drugs to Bugs: Antibiotic-Carbohydrate Conjugates Targeting Biofilm-Associated Lectins of Pseudomonas aeruginosa” (J Med Chem, 2020)
